Measured values: ChEMBL document CHEMBL1275303, “Synthesis and antimicrobial activity of 2-substituted [4-(1,3,4-oxadiazol-2-yl methyl)] phthalazin-1(2H)-one derivatives” (2010)

Assays:
Bacillus subtilis [1] = experiment: Antimicrobial activity against Bacillus subtilis at 100 ug/mL after 24 hrs by well plate method; assay type: functional; conditions: read-out: IZ
Summary of the method: (§1)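 Agar well diffusion in nutrient agar. About 1 cm³ of a 24 h broth culture was placed in sterile dishes, and molten agar at 45 °C was poured over it and set. 6 mm wells were bored and filled with compound in DMSO (100 or 50). Plates were incubated 24 h at 37 °C, and the inhibition zone was read in mm. Duplicate runs, with standard deviation; amoxicillin as reference.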

Salmonella typhi [2] = experiment: Antimicrobial activity against Salmonella typhi at 50 ug/mL after 24 hrs by well plate method; assay type: functional, Salmonella enterica subsp. enterica serovar Typhi; conditions: Salmonella enterica, read-out: IZ
Summary of the method: (§2)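 Agar well diffusion in nutrient agar: about 1 cm³ of a 24 h broth culture placed in a sterile dish, molten agar at 45 °C poured over it and allowed to set. 6 mm holes cut with a sterile cork borer and filled with compound solution in DMSO. Incubated 24 h at 37 °C; inhibition zone diameter read in mm. Run in duplicate, standard deviation calculated.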

Candida albicans [3] = experiment: Antimicrobial activity against Candida albicans at 50 ug/mL after 72 hrs by well plate method; assay type: functional; conditions: read-out: IZ
Summary of the method: (§3)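 Antifungal well-plate assay on Sabouraud dextrose agar using a 72 h old broth culture of the fungal strain. Wells were filled with compound dissolved in DMSO (100 or 50), and the zone of inhibition around each well was measured. […] served as reference.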

Escherichia coli [4] = experiment: Antimicrobial activity against Escherichia coli at 50 ug/mL after 24 hrs by well plate method; assay type: functional; conditions: read-out: IZ; summary of the method: as §1
Bacillus subtilis [5] = experiment: Antimicrobial activity against Bacillus subtilis at 50 ug/mL after 24 hrs by well plate method; assay type: functional; conditions: read-out: IZ; summary of the method: as §1
Aspergillus flavus [6] = experiment: Antimicrobial activity against Aspergillus flavus at 100 ug/mL after 72 hrs by well plate method; assay type: functional; conditions: read-out: IZ
Escherichia coli [7] = experiment: Antimicrobial activity against Escherichia coli at 100 ug/mL after 24 hrs by well plate method; assay type: functional; conditions: read-out: IZ; summary of the method: as §1
Aspergillus flavus [8] = experiment: Antimicrobial activity against Aspergillus flavus at 50 ug/mL after 72 hrs by well plate method; assay type: functional; conditions: read-out: IZ
Staphylococcus aureus [9] = experiment: Antimicrobial activity against Staphylococcus aureus at 50 ug/mL after 24 hrs by well plate method; assay type: functional; conditions: read-out: IZ; summary of the method: as §1
[10] = system: Chrysosporium keratinophilum; experiment: Antimicrobial activity against Chrysosporium keratinophilum at 50 ug/mL after 72 hrs by well plate method; assay type: functional; conditions: read-out: IZ; summary of the method: as §3
Nannizzia gypsea [11] = experiment: Antimicrobial activity against Microsporum gypseum at 50 ug/mL after 72 hrs by well plate method; assay type: functional; conditions: read-out: IZ; summary of the method: as §3
[12] = system: Chrysosporium keratinophilum; experiment: Antimicrobial activity against Chrysosporium keratinophilum at 100 ug/mL after 72 hrs by well plate method; assay type: functional; conditions: read-out: IZ; summary of the method: as §3
Staphylococcus aureus [13] = experiment: Antimicrobial activity against Staphylococcus aureus at 100 ug/mL after 24 hrs by well plate method; assay type: functional; conditions: read-out: IZ; summary of the method: as §1
Candida albicans [14] = experiment: Antimicrobial activity against Candida albicans at 100 ug/mL after 72 hrs by well plate method; assay type: functional; conditions: read-out: IZ; summary of the method: as §3
Salmonella typhi [15] = experiment: Antimicrobial activity against Salmonella typhi at 100 ug/mL after 24 hrs by well plate method; assay type: functional, Salmonella enterica subsp. enterica serovar Typhi; conditions: Salmonella enterica, read-out: IZ; summary of the method: as §2
Nannizzia gypsea [16] = experiment: Antimicrobial activity against Microsporum gypseum at 100 ug/mL after 72 hrs by well plate method; assay type: functional; conditions: read-out: IZ; summary of the method: as §3

| SMILES | zone of inhibition at 100 µg/mL (Bacillus subtilis [1]) | zone of inhibition at 50 µg/mL (Salmonella typhi [2]) | zone of inhibition at 50 µg/mL (Candida albicans [3]) | zone of inhibition at 50 µg/mL (Escherichia coli [4]) | zone of inhibition at 50 µg/mL (Bacillus subtilis [5]) | zone of inhibition at 100 µg/mL (Aspergillus flavus [6]) | zone of inhibition at 100 µg/mL (Escherichia coli [7]) | zone of inhibition at 50 µg/mL (Aspergillus flavus [8]) | zone of inhibition at 50 µg/mL (Staphylococcus aureus [9]) | zone of inhibition at 50 µg/mL [10] | zone of inhibition at 50 µg/mL (Nannizzia gypsea [11]) | zone of inhibition at 100 µg/mL [12] | zone of inhibition at 100 µg/mL (Staphylococcus aureus [13]) | zone of inhibition at 100 µg/mL (Candida albicans [14]) | zone of inhibition at 100 µg/mL (Salmonella typhi [15]) | zone of inhibition at 100 µg/mL (Nannizzia gypsea [16]) |
| --- | --- | --- | --- | --- | --- | --- | --- | --- | --- | --- | --- | --- | --- | --- | --- | --- |
| O=c1c2ccccc2c(Cc2nnc(C(F)(F)F)o2)nn1CCN1CCOCC1 | 5 mm | 0 mm | 0.5 mm | 0 mm | 2 mm | 5.5 mm | 3.5 mm | 2.5 mm | 0 mm | 2 mm | 2 mm | 4.5 mm | 0 mm | 3.5 mm | 2.5 mm | 4 mm |
| O=c1c2ccccc2c(Cc2nnc(-c3ccc(Cl)nc3)o2)nn1CCN1CCOCC1 | 9 mm | 3.5 mm | 6.5 mm | 1.5 mm | 4.5 mm | 8 mm | 5.5 mm | 4.5 mm | 3.5 mm | 1.5 mm | 4 mm | 4.5 mm | 7 mm | 10.5 mm | 6.5 mm | 9.5 mm |
| O=c1c2ccccc2c(Cc2nnc(-c3ccsc3)o2)nn1CCN1CCOCC1 | 6 mm | 4.5 mm | 4.5 mm | 3.5 mm | 3 mm | 9.5 mm | 8.5 mm | 6.5 mm | 3.5 mm | 3.5 mm | 7.5 mm | 6.5 mm | 5 mm | 7.5 mm | 7.5 mm | 10.5 mm |
| O=c1c2ccccc2c(Cc2nnc(-c3ccsc3)o2)nn1Cc1ccc(Cl)nc1 | 6 mm | 10 mm | 5.5 mm | 10 mm | 4 mm | 7.5 mm | 15.5 mm | 4 mm | 7 mm | 6.5 mm | 6.5 mm | 10.5 mm | 11.5 mm | 7.5 mm | 15.5 mm | 11 mm |
| O=c1c2ccccc2c(Cc2nnc(-c3ccsc3)o2)nn1Cc1cnc(Cl)s1 | 8 mm | 7 mm | 4.5 mm | 10 mm | 4 mm | 8.5 mm | 16 mm | 3.5 mm | 7 mm | 5.5 mm | 6.5 mm | 11.5 mm | 10 mm | 8.5 mm | 12 mm | 9.5 mm |
| Cc1nnc(Cc2nn(Cc3cnc(Cl)s3)c(=O)c3ccccc23)o1 | 3 mm | 2.5 mm | 1 mm | 2.5 mm | 1 mm | 3 mm | 5.5 mm | 1 mm | 0 mm | 0 mm | 0 mm | 2.5 mm | 1 mm | 2.5 mm | 4.5 mm | 3.5 mm |
